Measured values reported in PMC11792500 (RSC Advances, 2025).
Where two headings read alike, the source gives them in different places.

What was measured:
[1] = test system: HCT-116 (colon cancer); assay: MTT cytotoxicity assay, HCT-116 colon cancer cells; type: cell-based, human; details: read-out: IC50 against HCT-116
Summary of the method: (§1)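 Cells (HCT116 or normal dermal fibroblasts) were obtained from ATCC, seeded per doubling time, and grown in RPMI at 37 °C, humidified 5% CO₂. After 48 h exposure to increasing test compound concentrations, MTT at 5 mg ml⁻¹ working concentration was added for 3 h in the dark, followed by DMSO solubilisation with shaking. OD was read at 570/630 nm, viability expressed as treated/untreated × 100, and IC50 ±SD reported from duplicate wells, ≥3 independent runs.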

[2] = test system: A549 (lung cancer); assay: MTT cytotoxicity assay, A549 lung cancer cells; type: cell-based, human; details: for IC50: read-out: IC50 against A549; for lipophilic efficiency (LLE): from cytotoxicity IC50 at A549, DataWarrior
Summary of the method: (§2)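 Cells from ATCC, seeded at densities set by doubling time and kept in RPMI at 37 °C, 5% CO₂. They were exposed to increasing concentrations for 48 h. MTT at 5 mg ml⁻¹ working concentration was added for 3 h in the dark, and crystals were dissolved in DMSO. […] LLE was estimated from these IC50 values and compound physicochemical properties.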

[3] = test system: normal dermal fibroblast cells; assay: MTT cytotoxicity assay, normal fibroblasts; type: cell-based; details: 48 h, read-out: IC50 against normal fibroblasts
Summary of the method: as §1

[4] = test system: A549 cell migration; assay: Wound healing; type: cell-based, human; details: A549 cells, 24 h, control 0%; for inhibition of cell migration at IC50: compound at IC50 concentration; for inhibition of cell migration at Sub IC50: compound at sub-IC50 concentration
Summary of the method: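 A549 cells were seeded at 35 000 per culture insert and grown 24 h. Proliferation was blocked with 10 μg ml⁻¹ mitomycin C for 2 h, then cells were washed three times. Cells were exposed to two test concentrations (full and sub-level) and the wound imaged at 0 and 24 h. Wound width was measured, and migration inhibition expressed against the untreated control (0%).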

[5] = molecular target: EGFR kinase (Homo sapiens, UniProt P00533); assay: EGFR kinase inhibition; type: biochemical; details: three independent replicates
EGFR kinase, sequence (P00533 25-1210): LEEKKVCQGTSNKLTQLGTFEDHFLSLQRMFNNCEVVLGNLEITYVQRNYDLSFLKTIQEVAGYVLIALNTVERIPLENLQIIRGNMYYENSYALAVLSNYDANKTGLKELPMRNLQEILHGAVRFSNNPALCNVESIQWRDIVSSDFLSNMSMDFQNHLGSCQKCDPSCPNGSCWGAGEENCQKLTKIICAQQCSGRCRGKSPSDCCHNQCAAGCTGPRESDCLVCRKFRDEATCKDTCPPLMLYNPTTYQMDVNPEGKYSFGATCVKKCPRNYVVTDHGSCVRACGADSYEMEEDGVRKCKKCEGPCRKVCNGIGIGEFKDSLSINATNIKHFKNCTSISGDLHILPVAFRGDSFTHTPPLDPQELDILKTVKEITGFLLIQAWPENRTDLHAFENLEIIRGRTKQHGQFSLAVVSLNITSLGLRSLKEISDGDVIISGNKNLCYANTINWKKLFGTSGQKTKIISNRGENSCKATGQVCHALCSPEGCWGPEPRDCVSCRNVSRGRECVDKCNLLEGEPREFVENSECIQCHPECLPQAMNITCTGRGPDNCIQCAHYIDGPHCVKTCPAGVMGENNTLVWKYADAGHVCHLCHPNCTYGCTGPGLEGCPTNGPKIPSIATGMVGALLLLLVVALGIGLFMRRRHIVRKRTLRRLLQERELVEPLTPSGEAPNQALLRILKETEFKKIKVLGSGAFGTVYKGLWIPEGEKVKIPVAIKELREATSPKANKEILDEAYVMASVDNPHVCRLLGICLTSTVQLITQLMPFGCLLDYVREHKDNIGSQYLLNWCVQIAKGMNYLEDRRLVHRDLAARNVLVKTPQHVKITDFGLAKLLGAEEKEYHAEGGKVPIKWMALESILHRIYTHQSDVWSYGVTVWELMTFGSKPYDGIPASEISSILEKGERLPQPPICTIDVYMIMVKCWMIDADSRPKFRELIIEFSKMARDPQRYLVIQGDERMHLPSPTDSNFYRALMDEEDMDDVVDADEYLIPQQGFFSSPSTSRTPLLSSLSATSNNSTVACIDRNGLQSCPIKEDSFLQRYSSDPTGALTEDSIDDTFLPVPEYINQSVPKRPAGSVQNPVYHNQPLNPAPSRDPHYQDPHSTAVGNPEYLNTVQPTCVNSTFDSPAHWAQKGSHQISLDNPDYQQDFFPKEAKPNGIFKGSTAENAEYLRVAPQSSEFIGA

[6] = test system: T47-D (breast cancer); assay: MTT cytotoxicity assay, T47-D breast cancer cells; type: cell-based, human; details: for IC50: read-out: IC50 against T47-D, MTT, 48 h treatment, ±SD, n = 9; for lipophilic efficiency (LLE): from cytotoxicity IC50 at T47-D (printed H47-D), DataWarrior
Summary of the method: as §2

[7] = MTT, 48 h treatment, ±SD, n = 9

| SMILES | IC50 ([2]; Homo sapiens, A549, 48 h) [µM] | IC50 ([1]; Homo sapiens, HCT-116, 48 h) [µM] | IC50 [3] [µM] | other results |
| --- | --- | --- | --- | --- |
| O=c1[nH]cc(F)c(=O)[nH]1 [5-FU, reference compound] | – | – | – | IC50 [1, 7]: 11 ± 0.7 µM |
| C#CCOc1ccc(/C=N\NC(=O)c2ccccc2)cc1 [7a, (Z)-N′-(4-(prop-2-yn-1-yloxy)benzylidene)benzohydrazide] | 200 ± 4 | 237 ± 6 | > 500 | – |
| C#CCOc1ccc(/C=N\Nc2ccc([N+](=O)[O-])cc2[N+](=O)[O-])cc1 [7c, (Z)-1-(2,4-dinitrophenyl)-2-(4-(prop-2-yn-1-yloxy)benzylidene)hydrazine] | 156 ± 4 | 209 ± 5 | > 500 | – |
| C#CCOc1ccc(/C=N\NC(N)=S)cc1 [7d, (Z)-2-(4-(prop-2-yn-1-yloxy)benzylidene)hydrazine-1-carbothioamide] | 128 ± 5 | 261 ± 6 | > 500 | – |
| O=C(Cn1cc(COc2ccc(/C=N/NC(=O)c3ccccc3)cc2)nn1)Nc1nc2ccccc2s1 [8a, (E)-N-(benzo[d]thiazol-2-yl)-2-(4-((4-((2-benzoylhydrazono)-methyl)phenoxy)methyl)-1H-1,2,3-triazol-1-yl)acetamide] | 18 ± 1 | 84 ± 3 | > 500 | inhibition of cell migration at IC50 [4]: 92.4%; inhibition of cell migration at Sub IC50 [4]: 44.8%; % of EGFR inhibition [5]: 98.5 ± 3.1%; IC50 [6]: 17 ± 1 µM |
| Cc1ccc2nc(NC(=O)Cn3cc(COc4ccc(/C=N/NC(=O)c5ccccc5)cc4)nn3)sc2c1 [8b, (E)-2-(4-((4-((2-benzoylhydrazono)methyl)phenoxy)methyl)-1H-1,2,3-triazol-1-yl)-N-(6-methylbenzo[d]thiazol-2-yl)acetamide] | 21 ± 1 | 94 ± 1 | > 500 | inhibition of cell migration at IC50 [4]: 78.9%; inhibition of cell migration at Sub IC50 [4]: 49.8%; % of EGFR inhibition [5]: 96.8 ± 2.1%; IC50 [6]: 13 ± 1 µM |
| CS(=O)(=O)c1ccc2nc(NC(=O)Cn3cc(COc4ccc(/C=N/NC(=O)c5ccccc5)cc4)nn3)sc2c1 [8c, (E)-2-(4-((4-((2-benzoylhydrazono)methyl)phenoxy)methyl)-1H-1,2,3-triazol-1-yl)-N-(6-(methylsulfonyl)benzo[d]thiazol-2-yl)acetamide] | 25 ± 1 | 48 ± 2 | > 500 | lipophilic efficiency (LLE) [2]: 1.84; % of EGFR inhibition [5]: 92.3 ± 3.1%; lipophilic efficiency (LLE) [6]: 1.93 |
| O=C(Cn1cc(COc2ccc(/C=N/NC(=O)c3ccncc3)cc2)nn1)Nc1nc2ccccc2s1 [8d, (E)-N-(benzo[d]thiazol-2-yl)-2-(4-((4-((2-isonicotinoylhydrazono)methyl)phenoxy)methyl)-1H-1,2,3-triazol-1-yl)acetamide] | 38 ± 2 | 100 ± 2 | > 500 | – |
| Cc1ccc2nc(NC(=O)Cn3cc(COc4ccc(/C=N/NC(=O)c5ccncc5)cc4)nn3)sc2c1 [8e, (E)-2-(4-((4-((2-isonicotinoylhydrazono)methyl)phenoxy)methyl)-1H-1,2,3-triazol-1-yl)-N-(6-methylbenzo[d]thiazol-2-yl)acetamide] | 92 ± 2 | 207 ± 5 | > 500 | – |
| CS(=O)(=O)c1ccc2nc(NC(=O)Cn3cc(COc4ccc(/C=N/NC(=O)c5ccncc5)cc4)nn3)sc2c1 [8f, (E)-2-(4-((4-((2-isonicotinoylhydrazono)methyl)phenoxy)methyl)-1H-1,2,3-triazol-1-yl)-N-(6-(methylsulfonyl)benzo[d]thiazol-2-yl)acetamide] | 38 ± 2 | 149 ± 3 | > 500 | lipophilic efficiency (LLE) [2]: 2.66; lipophilic efficiency (LLE) [6]: 2.58 |
| O=C(Cn1cc(COc2ccc(/C=N\Nc3ccc([N+](=O)[O-])cc3[N+](=O)[O-])cc2)nn1)Nc1nc2ccccc2s1 [8g, (Z)-N-(benzo[d]thiazol-2-yl)-2-(4-((4-((2-(2,4-dinitrophenyl)hydrazono)methyl)phenoxy)methyl)-1H-1,2,3-triazol-1-yl)acetamide] | 103 ± 5 | 109 ± 3 | > 500 | – |
| CS(=O)(=O)c1ccc2nc(NC(=O)Cn3cc(COc4ccc(/C=N\Nc5ccc([N+](=O)[O-])cc5[N+](=O)[O-])cc4)nn3)sc2c1 [8i, (Z)-2-(4-((4-((2-(2,4-dinitrophenyl)hydrazono)methyl)phenoxy)methyl)-1H-1,2,3-triazol-1-yl)-N-(6-(methylsulfonyl)benzo[d]thiazol-2-yl)acetamide] | 89 ± 4 | 162 ± 5 | > 500 | lipophilic efficiency (LLE) [2]: 1.50; lipophilic efficiency (LLE) [6]: 1.52 |
| NC(=S)N/N=C\c1ccc(OCc2cn(CC(=O)Nc3nc4ccccc4s3)nn2)cc1 [8j, (Z)-N-(benzo[d]thiazol-2-yl)-2-(4-((4-((2-carbamothioylhydrazono)methyl)phenoxy)methyl)-1H-1,2,3-triazol-1-yl)acetamide] | 63 ± 2 | 190 ± 4 | > 500 | lipophilic efficiency (LLE) [2]: 1.82; lipophilic efficiency (LLE) [6]: 1.81 |
| Cc1ccc2nc(NC(=O)Cn3cc(COc4ccc(/C=N\NC(N)=S)cc4)nn3)sc2c1 [8k, (Z)-2-(4-((4-((2-carbamothioylhydrazono)methyl)phenoxy)methyl)-1H-1,2,3-triazol-1-yl)-N-(6-methylbenzo[d]thiazol-2-yl)acetamide] | 138 ± 4 | 170 ± 7 | > 500 | – |
| CS(=O)(=O)c1ccc2nc(NC(=O)Cn3cc(COc4ccc(/C=N\NC(N)=S)cc4)nn3)sc2c1 [8l, (Z)-2-(4-((4-((2-carbamothioylhydrazono)methyl)phenoxy)methyl)-1H-1,2,3-triazol-1-yl)-N-(6-(methylsulfonyl)benzo[d]thiazol-2-yl)acetamide] | 142 ± 3 | 180 ± 4 | > 500 | – |
| N.N.[Cl][Pt][Cl] [Cisplatin, reference compound] | – | – | – | IC50 [2, 7]: 22 ± 1 µM |
